Measurements reported in paper PMC6605687 (The Journal of General Physiology, 2019).
Numbering of substitutions follows the chain as printed.

Columns and labels:
Assay type in all cases: cell-based
rP2X2 Lys188Gln = molecular target: T1, rP2X2 Lys188Gln (Rattus norvegicus, UniProt P49653, K188Q); test: Two-electrode voltage clamp, oocytes expressing rP2X2 Lys188Gln
T1 sequence (P49653 1-472 K188Q): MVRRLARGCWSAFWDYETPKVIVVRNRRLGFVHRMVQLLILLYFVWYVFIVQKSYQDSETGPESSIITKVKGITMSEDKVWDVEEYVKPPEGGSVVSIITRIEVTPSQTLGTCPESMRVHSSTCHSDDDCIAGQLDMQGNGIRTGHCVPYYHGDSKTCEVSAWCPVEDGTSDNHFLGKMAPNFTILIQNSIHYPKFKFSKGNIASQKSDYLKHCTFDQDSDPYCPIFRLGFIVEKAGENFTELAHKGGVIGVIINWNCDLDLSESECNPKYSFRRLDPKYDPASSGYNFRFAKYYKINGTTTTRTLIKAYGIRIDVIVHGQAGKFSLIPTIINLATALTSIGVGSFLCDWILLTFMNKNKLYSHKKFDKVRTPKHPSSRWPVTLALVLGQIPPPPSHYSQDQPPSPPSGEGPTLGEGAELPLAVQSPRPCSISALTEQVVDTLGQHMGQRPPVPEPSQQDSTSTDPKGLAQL
How it was run: (§1)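 Mutations were made by site-directed mutagenesis. Xenopus oocytes were injected with rP2X2 mRNA and incubated in L-15 at 18°C. Two-electrode voltage clamp was done 1–2 days later at −40 mV under ND96 perfusion (pH 7.4). ATP concentration-response currents were normalised and fitted to a one-component Hill equation for EC50 and Hill coefficient. Results are mean ± SEM, tested by one-way ANOVA with Dunnett's test against WT.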

rP2X2 Lys308Gln = molecular target: T2, rP2X2 Lys308Gln (Rattus norvegicus, UniProt P49653, K308Q); test: Two-electrode voltage clamp, oocytes expressing rP2X2 Lys308Gln
T2 sequence (P49653 1-472 K308Q): T1 sequence (P49653 1-472 K188Q) with Q188K, K308Q
How it was run: as §1

rP2X2 Arg290Gln = molecular target: T3, rP2X2 Arg290Gln (Rattus norvegicus, UniProt P49653, R290Q); test: Two-electrode voltage clamp, oocytes expressing rP2X2 Arg290Gln
T3 sequence (P49653 1-472 R290Q): T1 sequence (P49653 1-472 K188Q) with Q188K, R290Q
How it was run: as §1

rP2X2 Thr184Ser = molecular target: T4, rP2X2 Thr184Ser (Rattus norvegicus, UniProt P49653, T184S); test: Two-electrode voltage clamp, oocytes expressing rP2X2 Thr184Ser
T4 sequence (P49653 1-472 T184S): T1 sequence (P49653 1-472 K188Q) with T184S, Q188K
How it was run: as §1

rP2X2 Thr184Val = molecular target: T5, rP2X2 Thr184Val (Rattus norvegicus, UniProt P49653, T184V); test: Two-electrode voltage clamp, oocytes expressing rP2X2 Thr184Val
T5 sequence (P49653 1-472 T184V): T1 sequence (P49653 1-472 K188Q) with T184V, Q188K
How it was run: as §1

EC50 (rP2X2 Lys188Gln): 8.7 mM
EC50 (rP2X2 Lys308Gln): 5.8 mM
EC50 (rP2X2 Arg290Gln): 4.9 mM
EC50 (rP2X2 Thr184Ser): 0.026 ± 0.003 mM
Sensitivity to agonist (in words) (rP2X2 Thr184Ser; Thr184Ser compared with WT): WT-like sensitivity
EC50 (rP2X2 Thr184Val): 3.2 mM
Fold increase in EC50 (reduction in sensitivity), Thr184Val versus WT (rP2X2 Thr184Val; Thr184Val compared with WT): 100 fold
Structure (SMILES): Nc1ncnc2c1ncn2[C@@H]1O[C@H](COP(=O)(O)OP(=O)(O)OP(=O)(O)O)[C@@H](O)[C@H]1O [ATP, Adenosine 5′-triphosphate]
